Test results published in publication PMC9295256 (Journal of medicinal chemistry, 2021).

Experiments:
[1] = biological target: Rat recombinant neurolysin (Rattus norvegicus, UniProt P42676); assay: Hydrolysis of endogenous substrates BK and NT by Nln, LC-MS/MS; type: biochemical; settings: compound 10 or 30 μM, Nln 0.5 nM; for hydrolysis of BK by Nln, formation of BK-(1–5): BK 20 μM; for hydrolysis of NT by Nln, formation of NT-(1–10): NT 20 μM
Method in brief: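 In-house recombinant rat Nln (0.5 nM) was preincubated 10 min at 37 °C with test compound (10 or 30 µM), then given bradykinin (20 µM) for a further 10 min at 37 °C. BK-(1–5) was quantified by LC–MS/MS (water/acetonitrile with 0.1% formic acid gradient, column 40 °C) as a peak-area ratio to internal standard; n = 3.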

[2] = biological target: human angiotensin-converting enzyme (Homo sapiens, UniProt P12821); assay: Peptidase selectivity: ACE, fluorogenic substrate; type: biochemical; settings: eight-point concentration–response up to 300 μM; substrate 10 μM
Sequence of human angiotensin-converting enzyme (P12821 30-1306): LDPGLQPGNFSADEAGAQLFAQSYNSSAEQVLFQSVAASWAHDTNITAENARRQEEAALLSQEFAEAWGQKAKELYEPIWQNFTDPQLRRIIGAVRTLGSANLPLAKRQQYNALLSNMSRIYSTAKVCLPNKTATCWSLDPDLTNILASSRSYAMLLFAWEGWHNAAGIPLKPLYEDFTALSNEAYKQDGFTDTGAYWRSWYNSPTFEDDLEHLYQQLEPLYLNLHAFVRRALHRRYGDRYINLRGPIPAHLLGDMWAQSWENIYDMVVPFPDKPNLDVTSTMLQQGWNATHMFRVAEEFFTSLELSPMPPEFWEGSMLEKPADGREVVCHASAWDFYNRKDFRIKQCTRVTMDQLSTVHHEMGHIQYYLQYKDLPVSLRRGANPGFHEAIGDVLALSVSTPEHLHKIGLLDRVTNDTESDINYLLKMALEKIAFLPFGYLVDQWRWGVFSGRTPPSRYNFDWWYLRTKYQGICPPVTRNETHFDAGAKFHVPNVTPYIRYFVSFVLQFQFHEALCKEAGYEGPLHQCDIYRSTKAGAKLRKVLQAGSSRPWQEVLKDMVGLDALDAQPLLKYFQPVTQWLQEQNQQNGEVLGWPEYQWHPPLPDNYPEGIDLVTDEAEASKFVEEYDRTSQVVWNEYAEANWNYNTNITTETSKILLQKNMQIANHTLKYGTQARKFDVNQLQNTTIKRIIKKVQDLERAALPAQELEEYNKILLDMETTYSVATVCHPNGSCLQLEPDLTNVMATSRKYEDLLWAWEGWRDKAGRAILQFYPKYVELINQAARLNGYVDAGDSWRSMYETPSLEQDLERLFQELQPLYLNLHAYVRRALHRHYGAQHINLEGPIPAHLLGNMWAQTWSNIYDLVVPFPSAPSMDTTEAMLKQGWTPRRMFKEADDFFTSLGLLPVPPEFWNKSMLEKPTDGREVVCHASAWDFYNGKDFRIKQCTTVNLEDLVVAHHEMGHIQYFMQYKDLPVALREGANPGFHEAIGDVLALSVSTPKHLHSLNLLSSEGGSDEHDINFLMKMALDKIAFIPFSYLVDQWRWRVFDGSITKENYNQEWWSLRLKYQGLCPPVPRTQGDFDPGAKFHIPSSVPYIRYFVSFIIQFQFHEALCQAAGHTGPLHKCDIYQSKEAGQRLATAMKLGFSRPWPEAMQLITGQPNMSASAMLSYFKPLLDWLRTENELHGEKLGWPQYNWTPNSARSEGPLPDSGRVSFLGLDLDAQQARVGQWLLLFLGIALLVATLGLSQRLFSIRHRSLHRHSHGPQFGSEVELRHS
Method in brief: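 Continuous fluorogenic assay with recombinant human ACE in artificial CSF at 37 °C. Test compound (from 30–50 mM DMSO stocks) was preincubated with enzyme for 10 min. The reaction was started with Mca-[…]Dnp)-OH (10 µM), and fluorescence (ex 320/em 405 nm) was read continuously for 20 min; n = 4.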

human TOP = human TOP (Homo sapiens, UniProt P52888); assay: Peptidase selectivity: thimet oligopeptidase, fluorogenic substrate; type: biochemical; settings: eight-point concentration–response up to 300 μM; substrate 15 μM
Sequence of human TOP (P52888 whole entry): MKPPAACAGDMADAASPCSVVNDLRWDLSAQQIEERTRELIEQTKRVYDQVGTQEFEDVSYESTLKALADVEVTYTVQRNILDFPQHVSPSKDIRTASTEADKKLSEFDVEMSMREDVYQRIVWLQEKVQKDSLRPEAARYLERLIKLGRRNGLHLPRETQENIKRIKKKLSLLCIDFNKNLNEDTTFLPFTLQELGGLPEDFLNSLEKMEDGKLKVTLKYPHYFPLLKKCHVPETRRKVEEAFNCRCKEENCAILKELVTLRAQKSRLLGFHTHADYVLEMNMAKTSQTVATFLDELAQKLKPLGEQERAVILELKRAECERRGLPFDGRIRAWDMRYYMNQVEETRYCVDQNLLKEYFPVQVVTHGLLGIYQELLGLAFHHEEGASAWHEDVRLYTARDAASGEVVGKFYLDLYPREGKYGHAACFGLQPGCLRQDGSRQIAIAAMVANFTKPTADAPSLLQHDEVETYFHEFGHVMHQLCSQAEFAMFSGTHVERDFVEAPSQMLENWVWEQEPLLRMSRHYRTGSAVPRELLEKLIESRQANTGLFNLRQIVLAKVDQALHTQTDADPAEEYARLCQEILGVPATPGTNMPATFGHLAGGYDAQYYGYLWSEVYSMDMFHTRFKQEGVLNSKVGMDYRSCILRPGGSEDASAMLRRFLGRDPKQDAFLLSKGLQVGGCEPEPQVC

human NEP = human NEP (Homo sapiens, UniProt P08473); assay: Peptidase selectivity: neprilysin, fluorogenic substrate; type: biochemical; settings: eight-point concentration–response up to 300 μM; substrate 10 μM
Sequence of human NEP (P08473 whole entry): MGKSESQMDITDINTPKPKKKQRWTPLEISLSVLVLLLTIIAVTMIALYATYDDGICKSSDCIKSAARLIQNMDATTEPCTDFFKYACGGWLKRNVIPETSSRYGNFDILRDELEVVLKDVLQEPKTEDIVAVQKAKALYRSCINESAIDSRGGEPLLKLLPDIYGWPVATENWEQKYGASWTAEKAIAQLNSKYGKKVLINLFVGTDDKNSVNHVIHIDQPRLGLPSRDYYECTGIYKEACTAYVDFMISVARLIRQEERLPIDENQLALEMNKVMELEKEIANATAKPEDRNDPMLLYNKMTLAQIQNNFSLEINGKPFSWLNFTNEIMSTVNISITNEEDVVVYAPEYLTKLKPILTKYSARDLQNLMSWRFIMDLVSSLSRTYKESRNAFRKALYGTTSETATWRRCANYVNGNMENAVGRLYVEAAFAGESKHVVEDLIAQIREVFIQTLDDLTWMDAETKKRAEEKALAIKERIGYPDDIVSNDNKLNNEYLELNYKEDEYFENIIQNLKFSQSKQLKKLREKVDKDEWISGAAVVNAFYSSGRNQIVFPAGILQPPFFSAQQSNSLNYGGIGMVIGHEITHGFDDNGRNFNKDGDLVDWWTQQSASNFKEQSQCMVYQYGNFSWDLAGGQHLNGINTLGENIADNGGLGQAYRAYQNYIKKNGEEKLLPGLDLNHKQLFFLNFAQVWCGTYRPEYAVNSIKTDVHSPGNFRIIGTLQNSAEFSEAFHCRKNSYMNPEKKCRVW

[3] = type: in vitro ADME, mouse; settings: CD-1 (source of the primary astrocytes), mouse
[4] = system: co-culture of primary mouse astrocytes and immortalized mouse endothelial cells (bEnd3); type: in vitro ADME; settings: ratio of Pe values
[5] = Brain protein binding, rapid equilibrium dialysis; type: in vitro ADME; settings: mouse, mouse brain homogenate (dilution factor D = 5)
Method in brief: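 Mouse brain homogenate spiked to 500 ng/mL final (from a 10 µg/mL aqueous dilution of DMSO solution) was dialysed against DPBS across an 8 kDa cutoff membrane for 4 h at 37 °C with 250 rpm orbital shaking. Both chambers were sampled and quantified by LC–MS/MS. fu,d = receiver/donor, corrected to undiluted fu with D = 5. Done in triplicate.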

human ACE2 = human ACE2 (Homo sapiens, UniProt Q9BYF1); assay: Peptidase selectivity: ACE2, fluorogenic substrate; type: biochemical; settings: eight-point concentration–response up to 300 μM; substrate 10 μM
Sequence of human ACE2 (Q9BYF1 18-805): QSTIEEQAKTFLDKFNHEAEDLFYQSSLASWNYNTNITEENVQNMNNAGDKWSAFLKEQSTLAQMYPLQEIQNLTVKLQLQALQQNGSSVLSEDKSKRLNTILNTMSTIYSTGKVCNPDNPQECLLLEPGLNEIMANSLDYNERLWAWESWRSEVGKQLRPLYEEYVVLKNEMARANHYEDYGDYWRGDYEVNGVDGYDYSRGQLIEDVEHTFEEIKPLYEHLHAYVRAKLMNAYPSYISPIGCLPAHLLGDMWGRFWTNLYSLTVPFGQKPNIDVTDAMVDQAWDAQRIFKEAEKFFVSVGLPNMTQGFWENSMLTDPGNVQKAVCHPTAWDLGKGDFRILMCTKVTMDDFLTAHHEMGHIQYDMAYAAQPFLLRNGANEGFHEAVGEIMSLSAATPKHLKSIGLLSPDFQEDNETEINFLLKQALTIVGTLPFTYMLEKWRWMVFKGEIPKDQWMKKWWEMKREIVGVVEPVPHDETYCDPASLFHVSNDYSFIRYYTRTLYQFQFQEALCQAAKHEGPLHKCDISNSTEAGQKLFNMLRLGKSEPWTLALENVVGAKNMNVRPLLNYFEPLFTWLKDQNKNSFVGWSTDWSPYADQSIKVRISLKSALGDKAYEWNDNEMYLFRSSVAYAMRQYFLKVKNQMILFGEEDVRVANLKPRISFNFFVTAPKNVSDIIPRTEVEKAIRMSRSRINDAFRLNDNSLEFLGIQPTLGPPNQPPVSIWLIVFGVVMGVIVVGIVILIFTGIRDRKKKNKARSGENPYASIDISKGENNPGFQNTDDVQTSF
Method in brief: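 Recombinant human ACE2 was tested in artificial CSF at 37 °C with a 10 min preincubation of enzyme and test compound (from 30–50 mM DMSO stocks). Mca-Ala-Pro-Lys(Dnp) (10 µM) started the reaction, and fluorescence (320 nm excitation, 405 nm emission) was followed continuously for 20 min; n = 4.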

recombinant rat Nln = recombinant rat Nln (Rattus norvegicus, UniProt P42676); assay: Nln activation, continuous quenched fluorescence substrate; type: biochemical; settings: for Amax, maximum % activation achieved (95% CI): 100% = normal enzyme turnover, mean of n = 4, 95% CI in parentheses; for increase in potency over the least active hit / increase in potency over the most active hit: A50 ratio
Sequence of recombinant rat Nln (P42676 38-704): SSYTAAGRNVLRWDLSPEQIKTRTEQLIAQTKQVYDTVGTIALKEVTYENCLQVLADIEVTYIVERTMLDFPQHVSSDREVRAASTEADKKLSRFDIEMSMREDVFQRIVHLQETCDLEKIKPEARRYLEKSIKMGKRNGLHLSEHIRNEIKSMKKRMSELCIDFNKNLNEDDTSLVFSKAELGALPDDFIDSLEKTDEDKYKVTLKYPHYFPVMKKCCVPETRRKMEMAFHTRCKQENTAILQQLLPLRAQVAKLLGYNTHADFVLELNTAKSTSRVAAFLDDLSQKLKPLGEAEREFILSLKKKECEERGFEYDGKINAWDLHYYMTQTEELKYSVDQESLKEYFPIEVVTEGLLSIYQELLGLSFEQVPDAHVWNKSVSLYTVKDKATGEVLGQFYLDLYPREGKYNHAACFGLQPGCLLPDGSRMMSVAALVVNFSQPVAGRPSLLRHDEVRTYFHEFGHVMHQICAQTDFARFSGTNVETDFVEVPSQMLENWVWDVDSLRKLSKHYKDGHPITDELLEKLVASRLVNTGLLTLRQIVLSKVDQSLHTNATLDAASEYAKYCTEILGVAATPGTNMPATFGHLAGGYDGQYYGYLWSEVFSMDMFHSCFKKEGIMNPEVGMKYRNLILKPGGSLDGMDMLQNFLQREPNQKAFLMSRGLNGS

Sequence of Rat recombinant neurolysin (P42676 38-704): as above

Compound: N[C@@H](Cc1c[nH]cn1)C(=O)NCCc1c[nH]c2ccccc12 [Compound 9d, (S)-N-(2-(1H-Indol-3-yl)ethyl)-2-amino-3-(1H-imidazol-4-yl)-propanamide]
- hydrolysis of BK by Nln, formation of BK-(1–5) [1]: enhanced hydrolysis of BK
- hydrolysis of NT by Nln, formation of NT-(1–10) [1]: hydrolysis of NT by Nln was also enhanced
- effect on catalytic activity of ACE [2]: inhibition of ACE at high concentration
- effect on catalytic activity of TOP (human TOP): only exhibited inhibition at concentrations approaching 300 μM
- effect on catalytic activity of NEP (human NEP): None of the three compounds showed appreciable inhibition
- Papp A→B at 120 min, 10 μg/mL [3]: 17.8 ×10⁻⁶ cm/s
- increase in BBB permeability / brain penetration over hit compounds 1 and 4 [4]: 4–5 fold
- fraction unbound at 4 h, 500 ng/mL [5]: 0.14 ± 0.012
- effect on catalytic activity of ACE2 (human ACE2): inhibition of ACE2 at high concentrations

Compound: N[C@@H](Cc1c[nH]cn1)C(=O)NCc1cccc2ccccc12 [Compound 10c, (S)-2-Amino-3-(1H-imidazol-4-yl)-N-(naphthalen-1-ylmethyl)-propanamide]
- hydrolysis of BK by Nln, formation of BK-(1–5) [1]: enhanced hydrolysis of BK
- hydrolysis of NT by Nln, formation of NT-(1–10) [1]: hydrolysis of NT by Nln was also enhanced
- effect on catalytic activity of ACE [2]: no inhibition at the maximum concentration tested
- effect on catalytic activity of TOP (human TOP): No appreciable inhibition
- effect on catalytic activity of NEP (human NEP): None of the three compounds showed appreciable inhibition
- Amax, maximum % activation achieved (95% CI) (recombinant rat Nln): 264 (256.3 to 272.6) %
- increase in potency over the least active hit (recombinant rat Nln): > 30 fold
- increase in potency over the most active hit (recombinant rat Nln): > 10 fold
- increase in BBB permeability / brain penetration over hit compounds 1 and 4 [4]: 4–5 fold
- effect on catalytic activity of ACE2 (human ACE2): no inhibition up to 300 μM

Compound: N[C@@H](Cc1c[nH]cn1)C(=O)Nc1cccc2cccnc12 [Compound 11a, (S)-2-Amino-3-(1H-imidazol-4-yl)-N-(quinolin-8-yl)propanamide]
- hydrolysis of BK by Nln, formation of BK-(1–5) [1]: enhanced hydrolysis of BK
- hydrolysis of NT by Nln, formation of NT-(1–10) [1]: hydrolysis of NT by Nln was also enhanced
- effect on catalytic activity of ACE [2]: inhibition of ACE at high concentration
- effect on catalytic activity of TOP (human TOP): No appreciable inhibition
- effect on catalytic activity of NEP (human NEP): None of the three compounds showed appreciable inhibition
- Amax, maximum % activation achieved (95% CI) (recombinant rat Nln): 281.2 (266.7 to 297.1) %
- increase in potency over the least active hit (recombinant rat Nln): > 30 fold
- increase in potency over the most active hit (recombinant rat Nln): > 10 fold
- mean Amax of the two enantiomers (recombinant rat Nln; mean over L and D enantiomer): 285%
- Papp A→B at 120 min, 10 μg/mL [3]: 19 ×10⁻⁶ cm/s
- increase in BBB permeability / brain penetration over hit compounds 1 and 4 [4]: 4–5 fold
- fraction unbound at 4 h, 500 ng/mL [5]: 0.062 ± 0.011
- effect on catalytic activity of ACE2 (human ACE2): inhibition of ACE2 at high concentrations
